The structures appear in SMILES notation.

Consider one compound from ChEMBL document CHEMBL5357024, “MDM2 Antagonist Idasanutlin Reduces HDAC1/2 Abundance and Corepressor Partners but Not HDAC3” (ACS Med Chem Lett, 2024).

Common to all, as to format: cell-based
Experiment [1] deals with T1, E3 ubiquitin-protein ligase Mdm2/Histone deacetylase 1 (Homo sapiens) (UniProt Q00987+Q13547). As to the kind of experiment: PROTAC activity at MDM2/HDAC1 in human HCT-116 cells assessed as decrease in HDAC1 abundance by measuring remaining activity at 0.025 uM measured after 24 hrs by Western blot analysis (reference value: 100%). The procedure, abridged: (§1)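 HCT116 cells seeded in six-well plates for 24 h, then exposed 24 h to compound (0.01–10 μM) or DMSO in fresh medium. Lysis in Tris-HCl/NaCl/NP-40/Triton X-100 with protease inhibitor. Bradford-normalised 30 μg protein per lane. Quantitative Western blot used specific HDAC1, HDAC2, HDAC3, LSD1 or Sin3a antibodies with IRDye secondaries. Abundance compared with DMSO, n = 2 replicates.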

Experiment [2] concerns the target T1, E3 ubiquitin-protein ligase Mdm2/Histone deacetylase 1 (Homo sapiens). As to the kind of experiment: PROTAC activity at MDM2/HDAC1 in human HCT-116 cells assessed as decrease in HDAC1 abundance by measuring remaining activity at 0.05 uM measured after 24 hrs by Western blot analysis (reference value: 100%). The procedure, abridged: as §1
Experiment [3] concerns the target T2, E3 ubiquitin-protein ligase Mdm2/Histone deacetylase 3 (Homo sapiens) (UniProt Q00987+O15379). As to the kind of experiment: PROTAC activity at MDM2/HDAC3 in human HCT-116 cells assessed as reduction in HDAC3 abundance by measuring remaining activity at 0.025 uM measured after 24 hrs by Western blot analysis. In short, it runs like this: as §1
For experiment [4], the target named is T2, E3 ubiquitin-protein ligase Mdm2/Histone deacetylase 3 (Homo sapiens). As to the kind of experiment: PROTAC activity at MDM2/HDAC3 in human HCT-116 cells assessed as reduction in HDAC3 abundance by measuring remaining activity at 0.5 uM measured after 24 hrs by Western blot analysis. In short, it runs like this: (§2)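 HCT116 cells in DMEM with 10% FBS and glutamine/penicillin/streptomycin at 37 °C, 5% CO2. Seeded 4 × 10^5 cells/well, after 24 h treated 24 h with DMSO or compound in fresh medium. Lysed in Tris-HCl/NaCl/NP-40/Triton X-100 buffer with protease inhibitor, Bradford-quantified, 30 μg protein per lane. Quantitative Western blot with specific HDAC1/2/3 antibodies, IRDye secondaries, infrared imaging, versus DMSO. n = 2 replicates.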

The target is the same in experiment [5]. As to the kind of experiment: PROTAC activity at MDM2/HDAC3 in human HCT-116 cells assessed as reduction in HDAC3 abundance by measuring remaining activity at 2.5 uM measured after 24 hrs by Western blot analysis. The procedure, abridged:
as §2

In experiment [6] the target is Lysine-specific histone demethylase 1A (Homo sapiens) (UniProt O60341). The experiment is described as follows: Induction of LSD1 degradation in human HCT-116 cells assessed as reduction in LSD1 abundance by measuring remaining activity at 2.5 uM measured after 24 hrs by Western blot analysis (reference value: 100%). In short, it runs like this: as §1

T2 sequence (O15379 whole entry, looked up): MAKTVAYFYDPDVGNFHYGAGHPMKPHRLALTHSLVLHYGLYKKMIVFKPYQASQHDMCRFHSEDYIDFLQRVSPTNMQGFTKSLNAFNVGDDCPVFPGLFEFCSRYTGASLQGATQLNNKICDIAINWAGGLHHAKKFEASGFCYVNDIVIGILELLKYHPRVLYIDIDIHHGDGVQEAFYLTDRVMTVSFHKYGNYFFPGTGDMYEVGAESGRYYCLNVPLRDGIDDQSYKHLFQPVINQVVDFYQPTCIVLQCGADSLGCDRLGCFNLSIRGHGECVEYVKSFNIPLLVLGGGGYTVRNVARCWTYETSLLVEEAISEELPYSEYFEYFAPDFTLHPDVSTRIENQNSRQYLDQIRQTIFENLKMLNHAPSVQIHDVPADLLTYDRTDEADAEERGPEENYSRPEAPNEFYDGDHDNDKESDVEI
T2 sequence (Q00987 whole entry, looked up): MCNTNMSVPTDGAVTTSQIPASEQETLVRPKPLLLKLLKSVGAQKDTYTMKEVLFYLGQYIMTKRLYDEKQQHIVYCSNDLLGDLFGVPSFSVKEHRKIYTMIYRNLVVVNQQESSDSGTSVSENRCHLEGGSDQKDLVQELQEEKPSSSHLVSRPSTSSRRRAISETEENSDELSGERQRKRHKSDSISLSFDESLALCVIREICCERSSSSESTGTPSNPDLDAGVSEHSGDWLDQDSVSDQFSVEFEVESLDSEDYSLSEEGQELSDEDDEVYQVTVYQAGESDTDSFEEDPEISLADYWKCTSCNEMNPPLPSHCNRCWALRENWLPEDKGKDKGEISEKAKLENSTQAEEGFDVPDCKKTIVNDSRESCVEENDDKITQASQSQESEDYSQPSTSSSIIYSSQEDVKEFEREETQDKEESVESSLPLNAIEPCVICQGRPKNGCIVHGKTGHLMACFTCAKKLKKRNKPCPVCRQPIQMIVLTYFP
T1 sequence (Q00987 whole entry, looked up): as above
T1 sequence (Q13547 whole entry, looked up): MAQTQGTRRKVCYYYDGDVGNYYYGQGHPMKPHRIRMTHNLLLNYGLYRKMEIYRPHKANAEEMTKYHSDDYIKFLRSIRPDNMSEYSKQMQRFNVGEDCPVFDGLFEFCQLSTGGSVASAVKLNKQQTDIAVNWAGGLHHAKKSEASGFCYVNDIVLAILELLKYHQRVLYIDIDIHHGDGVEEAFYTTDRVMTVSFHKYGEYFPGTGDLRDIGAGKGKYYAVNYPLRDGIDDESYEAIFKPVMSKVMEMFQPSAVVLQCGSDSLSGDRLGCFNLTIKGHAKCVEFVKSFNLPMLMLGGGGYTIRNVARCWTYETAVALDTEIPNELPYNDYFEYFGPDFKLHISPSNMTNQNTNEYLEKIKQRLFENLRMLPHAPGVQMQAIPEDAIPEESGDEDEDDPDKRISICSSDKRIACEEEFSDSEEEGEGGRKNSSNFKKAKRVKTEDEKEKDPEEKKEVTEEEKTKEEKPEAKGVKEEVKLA

Regarding `COc1cc(C(=O)NCCOCCOCCOCCOCCC(=O)Nc2ccc(C(=O)Nc3ccccc3N)cc2)ccc1NC(=O)[C@@H]1N[C@@H](CC(C)(C)C)[C@](C#N)(c2ccc(Cl)cc2F)[C@H]1c1cccc(Cl)c1F`, the Activity in experiment [1] is 94%; in experiment [2], 88%; in experiment [3], 100%; in experiment [4], 106%; in experiment [5], 112%; in experiment [6] it was 73%.
